Experimental data published in ChEMBL document CHEMBL2163220 (J Med Chem, 2012).
Activity calls are given as the source filed them. The calls are words filed in the database; no cut-off is given here.

Legend:
LNCaP = test: Induction of apoptosis in human LNCAP cells assessed as PARP cleavage activation incubated for 24 hrs by Western blotting; assay type: functional, cell-based
How it was run: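 LNCaP cells in complete medium were exposed to DMSO or compound at 1, 2.5 and 5 μM for 24 h. Western blot measured AR, maspin, caspase-3 activation and PARP cleavage, with β-actin as loading control.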

[1] = target: T1, Androgen receptor (Homo sapiens) (UniProt P10275); test: Antagonist activity at androgen receptor in human LNCaP cells assessed as increase in Maspin protein expression at 1 or 2.5 uM incubated for 24 hrs in presence of DHT by Western blot
T1 sequence (whole entry): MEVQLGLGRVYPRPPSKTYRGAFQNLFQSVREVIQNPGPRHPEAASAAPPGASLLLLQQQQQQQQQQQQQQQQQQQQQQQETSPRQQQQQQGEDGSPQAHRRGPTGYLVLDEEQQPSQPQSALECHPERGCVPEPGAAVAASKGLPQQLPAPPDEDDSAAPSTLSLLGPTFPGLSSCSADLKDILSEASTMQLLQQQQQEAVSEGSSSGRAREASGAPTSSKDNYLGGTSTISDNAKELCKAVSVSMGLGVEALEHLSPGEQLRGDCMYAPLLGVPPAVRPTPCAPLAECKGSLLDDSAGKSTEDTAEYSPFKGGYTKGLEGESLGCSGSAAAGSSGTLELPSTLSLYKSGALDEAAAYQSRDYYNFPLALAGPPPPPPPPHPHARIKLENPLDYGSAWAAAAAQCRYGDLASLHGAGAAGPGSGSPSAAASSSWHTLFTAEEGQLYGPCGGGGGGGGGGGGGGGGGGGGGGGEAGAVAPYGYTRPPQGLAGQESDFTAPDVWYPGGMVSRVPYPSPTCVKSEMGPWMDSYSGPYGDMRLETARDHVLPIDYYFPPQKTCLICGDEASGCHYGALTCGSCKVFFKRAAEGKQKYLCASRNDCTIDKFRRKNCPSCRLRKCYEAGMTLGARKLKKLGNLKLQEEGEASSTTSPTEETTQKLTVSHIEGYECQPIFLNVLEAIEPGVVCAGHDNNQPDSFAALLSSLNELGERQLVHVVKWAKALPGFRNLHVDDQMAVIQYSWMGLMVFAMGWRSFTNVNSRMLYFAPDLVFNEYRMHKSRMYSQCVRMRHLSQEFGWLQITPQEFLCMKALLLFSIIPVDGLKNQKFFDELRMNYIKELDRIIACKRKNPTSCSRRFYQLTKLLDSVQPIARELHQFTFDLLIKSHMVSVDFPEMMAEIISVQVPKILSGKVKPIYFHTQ

[2] = target: T2, Progesterone receptor (Homo sapiens) (UniProt P06401); test: Agonist activity at progesterone receptor in human PC3 cells assessed as stimulation of receptor transactivation at 1 uM by luciferase reporter gene assay; assay type: functional, cell-based; conditions: PC-3
T2 sequence (whole entry): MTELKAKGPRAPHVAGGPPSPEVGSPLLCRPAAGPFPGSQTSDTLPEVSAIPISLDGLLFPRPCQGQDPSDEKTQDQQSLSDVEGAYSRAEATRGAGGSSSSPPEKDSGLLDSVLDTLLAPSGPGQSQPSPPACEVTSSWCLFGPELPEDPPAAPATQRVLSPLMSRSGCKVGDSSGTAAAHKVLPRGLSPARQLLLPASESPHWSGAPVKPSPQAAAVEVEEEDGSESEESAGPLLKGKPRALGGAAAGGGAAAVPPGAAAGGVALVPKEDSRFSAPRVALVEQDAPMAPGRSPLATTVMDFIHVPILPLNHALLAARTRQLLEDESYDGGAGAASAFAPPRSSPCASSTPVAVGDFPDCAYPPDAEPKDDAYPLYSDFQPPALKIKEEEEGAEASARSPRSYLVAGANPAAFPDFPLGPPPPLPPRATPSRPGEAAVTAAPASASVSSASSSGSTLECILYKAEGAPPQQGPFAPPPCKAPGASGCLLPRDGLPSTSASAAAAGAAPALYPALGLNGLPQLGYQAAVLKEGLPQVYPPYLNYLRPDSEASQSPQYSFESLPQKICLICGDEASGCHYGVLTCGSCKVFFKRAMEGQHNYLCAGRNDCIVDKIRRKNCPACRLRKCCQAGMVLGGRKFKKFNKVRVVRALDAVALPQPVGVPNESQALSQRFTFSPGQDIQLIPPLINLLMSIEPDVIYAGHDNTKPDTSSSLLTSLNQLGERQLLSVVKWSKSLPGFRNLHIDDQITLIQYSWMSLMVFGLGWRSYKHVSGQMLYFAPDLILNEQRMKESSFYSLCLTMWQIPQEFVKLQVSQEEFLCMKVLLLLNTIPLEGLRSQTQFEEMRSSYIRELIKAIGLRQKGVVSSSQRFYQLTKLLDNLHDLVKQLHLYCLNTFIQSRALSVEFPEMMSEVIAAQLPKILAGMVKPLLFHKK
How it was run: (§1)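 PC-3 cells lack detectable PR, so they were cotransfected with a PR expression plasmid and the MMTV-luc reporter. Compound tested at 1 μM, alone or against transactivation induced by 10 nM R5020. Read-out was luciferase reporter activity.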

[3] = target: T2, Progesterone receptor (Homo sapiens); test: Antagonist activity at progesterone receptor in human PC3 cells assessed as reduction in R5020-inducedreceptor transactivation at 1 uM by luciferase reporter gene assay; assay type: functional, cell-based; conditions: PC-3; how it was run: as §1

Activity [1]: Active
Activity [2]: inactive
Activity [3]: inactive
SMILES: Cc1coc2c1C(=O)C(=O)c1c-2ccc2c1CCCC2(C)C [TANSHINONE IIA]
Activity (LNCaP): Dose-dependent effect
